m5-HT2A agonist = activates the mouse 5-HT2A serotonin receptor. CHO-K1 mHTR2A beta-arrestin complementation, luminescence; percent of 30 µM serotonin response. P35363. 0.66% of 360,000 active. activation, % at 7.6 µM;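 active = activation above a run cutoff, the mean activation of all tested compounds plus 3 SD, cut at about 14% in these data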;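 note: 0% = plate median of compound wells and 100% = 30 µM serotonin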
TAAR1 ag = agonists of human TAAR1; activation, % at 3 µM; CHO RD-HGA16 TAAR1, Fluo-8 calcium fluorescence; vehicle wells 0%, saturating PEA agonist 100%; 0.99% of 360,000 active; Q96RJ0; AID 624467;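 active = activation above the mean activation of all test compounds in the run plus 3 SD, cut at about 38% in these data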
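Test system: RD-HGA16 (CHO) cells co-expressing Gα16 and hTAAR1; dosing: one-point dosing at 3 µM (nominal); timing: 17-24 h seeding, 75 min 37 °C dye, 30 min RT; signal: kinetic Fluo-8 calcium fluorescence; read-out basis: % activation relative to PEA EC100 response; controls: DMSO and PEA EC100; replicates: n 1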
TAAR1 antag = human TAAR1 antagonism. Q96RJ0. CHO RD-HGA16 TAAR1, Fluo-8 calcium fluorescence, antagonist. inhibition, % at 3 µM. 1.5% of 360,000 active. AID 624466;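 active = inhibition above a per-plate cutoff, the mean inhibition of test compounds on that plate plus 3 SD, cut at about 49% in these data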;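 note: 0% = DMSO plus EC80 beta-PEA response and 100% = DMSO alone without agonist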
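Material: CHO RD-HGA16 cells bearing hTAAR1; compound dosing: one-point dosing, 3 µM nominal final; schedule: dye loading 75 min at 37 °C, then 30 min room temperature; measured by: calcium fluorescence with Fluo-8; control set: vehicle and agonist controls; replication: n of 1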
M1 antag = blocks human M1 muscarinic receptor; inhibition, % at 3 µM; CHO-K1 hM1, Fluo-8 calcium fluorescence, ACh EC80 antagonist; P11229; 1.3% of 360,000 active;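 active = percent inhibition above its own plate's cutoff, namely the mean of that plate's compound wells plus 3 SD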;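 note: peak over basal fluorescence ratio during 140 s after agonist addition; 0% = ACh EC80 plus DMSO and 100% = DMSO alone without agonist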
Target sequence (P11229 whole entry, looked up): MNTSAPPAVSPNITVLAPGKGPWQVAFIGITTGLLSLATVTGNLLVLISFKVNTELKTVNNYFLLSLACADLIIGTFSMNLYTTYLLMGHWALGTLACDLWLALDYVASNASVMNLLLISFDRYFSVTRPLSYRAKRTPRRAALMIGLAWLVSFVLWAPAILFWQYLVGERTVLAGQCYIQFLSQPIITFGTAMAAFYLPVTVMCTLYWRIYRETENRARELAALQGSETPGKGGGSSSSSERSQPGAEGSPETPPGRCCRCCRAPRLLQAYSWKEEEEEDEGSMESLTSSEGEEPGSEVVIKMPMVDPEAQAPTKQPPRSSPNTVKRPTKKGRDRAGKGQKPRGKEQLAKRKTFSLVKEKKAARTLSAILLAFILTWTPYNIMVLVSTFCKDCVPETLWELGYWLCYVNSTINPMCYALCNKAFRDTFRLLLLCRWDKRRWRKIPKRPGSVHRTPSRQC
M1 PAM = potentiates human M1 receptor response to acetylcholine; CHO-K1 hM1, Fluo-8 calcium fluorescence, ACh EC20; 0% = ACh EC20, 100% = maximal ACh; P11229; 0.088% of 360,000 active; activation, % at 3 µM; in the data active = activation above about 19%, passing the limit was not always enough
CHRM1 agonist = activates human CHRM1 receptor; CHO-K1 hM1, Fluo-8 calcium fluorescence, agonist mode; 0% DMSO, 100% acetylcholine EC100; activation, % at 3 µM; 0.33% of 360,000 active; AID 588814;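 active = activation above the run's mean compound activation plus 3 SD, cut at about 16% in these data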;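 note: peak over basal fluorescence ratio within a 140 s kinetic read after compound addition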
TAAR1 nonsel count = counter-screen for TAAR1 antagonists: nonselective antagonists; counterscreen cell line, calcium fluorescence, antagonist mode; inhibition, % at 3 µM; 77% of 2,400 active; shares compounds with TAAR1 antag; AID 651780; in the data active = inhibition above about 22%;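 note: CHO-Ga16 host cells stimulated with ATP at an EC80 level; 0% = agonist EC80 plus vehicle and 100% = vehicle without agonist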
TAAR1 ant conf = human TAAR1 antagonism, confirmed; shares compounds with TAAR1 antag; TAAR1-expressing cells, fluorescence antagonist read-out; inhibition, % at 3 µM; 40% of 2,400 active; in the data active = inhibition above about 49%;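 note: CHO-Ga16 host cells challenged with agonist PEA near its EC80; 0% = agonist at EC80 plus vehicle and 100% = vehicle with no agonist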
Ga16 nonsel ag = nonselective Ga16 agonist in TAAR1 antagonist counter-screen. activation, % at 3 µM. 18% of 2,400 active. shares compounds with TAAR1 antag. Ga16-expressing cells, calcium fluorescence, agonist counterscreen; in the data active = activation above about 12%;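 note: 0% = vehicle wells and 100% = saturating stimulus response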
TAAR1 ag counter = counter-screen for human TAAR1 antagonists: TAAR1 agonists | shares compounds with TAAR1 antag | hTAAR1 cell line, fluorescence activation, agonist mode | AID 651955 | 2% of 2,400 active | activation, % at 3 µM; in the data active = activation above about 37%;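 note: CHO cells stably expressing TAAR1 with calcium dye readout; 0% = DMSO vehicle and 100% = full agonist response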
* hit, by the source's call; . = no result shown. Shown are actives, neighbours in structure and some others; about 3.9% of the full set was active somewhere.

SMILES	m5-HT2A agonist	TAAR1 ag	TAAR1 antag	M1 antag	M1 PAM	CHRM1 agonist	TAAR1 nonsel count	TAAR1 ant conf	Ga16 nonsel ag	TAAR1 ag counter
COc1ccc(-c2cc(C(=O)Nc3cc(C)nn3-c3ccccc3)no2)cc1OC	-3	1	10	-4	0	-3	.	.	.	.
Cc1ccccc1N1CCN(C2CCCN(C(=O)c3cn4cccc(C)c4n3)C2)CC1 (configuration not stated)	-4	14	57*	18	-8	2	30*	41	9	8
Cc1cccc(C)c1-c1ccc(CN2C(CC(C)C)C(=O)N(Cc3cn(CCO)nn3)CCS2(=O)=O)cc1 (configuration not stated)	5	34	90*	29*	-9	-3	53*	67*	21*	19
CS(=O)(=O)c1ccc(S(=O)(=O)N2CCN(C(=O)C(O)c3ccccc3)CC2)cc1 (configuration not stated)	1	1	9	.	.	.	.	.	.	.
Cc1ccc(OCc2cc(C(=O)NCc3cc(F)ccc3C)no2)cn1	3	20	-1	2	-5	10	.	.	.	.
Cc1n[nH]c(C)c1S(=O)(=O)N(CC(=O)NC1CCCC1)c1ccc(C(C)C)cc1	0	9	61*	3	-4	-8	22*	38	8	11
CN(C)C(CNC(=O)c1cc(Br)ccc1Cl)c1ccco1 (configuration not stated)	-1	-2	12	9	-5	-7	.	.	.	.
CCN(CC)c1ccc(/C=N/n2c(C)nc3ccccc3c2=O)cc1	2	9	37	-3	2	-8	.	.	.	.
CC(=O)NC1C(=O)N=C(SCC(=O)Nc2ccc(C(F)(F)F)cc2Cl)NC1=O (configuration not stated)	0	7	-14	-4	7	-3	.	.	.	.
COc1ccc(OCC(=O)Nc2ccc(S(=O)(=O)N3CCOCC3)cc2)cc1	-4	15	13	-7	6	0	.	.	.	.
Cc1c(C(=O)N(Cc2ccccc2)C(C)C)oc2ccc(S(=O)(=O)N3CCOCC3)cc12	9	11	80*	35	-15	2	33*	61*	13*	11
COc1ccc(NC(=O)Nc2nc(C(N)C3CCCCC3)cs2)cc1 (configuration not stated)	-8	11	9	-2	5	-1	.	.	.	.
CCN(CC)C(=O)Cn1nc(-c2ccc(Cl)cc2)c2ccccc2c1=O	-7	4	-8	-6	0	0	.	.	.	.
O=C(N/N=C/c1c[nH]c2ccc(Br)cc12)c1ccn(Cc2ccc(Cl)cc2)n1	-2	16	62*	-4	9	1	24*	42	4	11
O=S(=O)(c1cccs1)N1CCCc2nc(-c3ccc(F)cc3)ccc21	.	-1	53*	.	.	.	33*	37	6	1
CCC(=O)N1c2ccc(S(=O)(=O)N3CCCCC3)cc2CC1C (configuration not stated)	-1	0	8	-15	10	-5	.	.	.	.
C[C@@H]1ON(C)[C@H]2C[C@H]3c4[nH]c5cccc(-c6ccc7c(c6)OCO7)c5c4CCN3C(=O)[C@@H]12	.	9	56*	.	.	.	23*	40	7	10
COc1cc(/C=N\NC(=O)c2cccnc2)ccc1OC(=O)c1ccccc1Cl	-4	12	54*	1	-1	-3	28*	35	16*	20
O=C(COC(=O)Cc1ccsc1)Nc1ccc(Br)cc1F	1	-1	-11	4	-3	-6	.	.	.	.
CCOc1ccc(C(C(=O)NCC2CCCO2)N(C(=O)c2snc(C(N)=O)c2N)c2cccc(F)c2)cc1 (configuration not stated)	-1	17	56*	12	-10	2	28*	50*	10	23
O=[N+]([O-])c1cc2c(ccc3occc32)o1	.	-2	2	.	.	.	.	.	.	.
CCC1Sc2ccc(S(=O)(=O)CCC(=O)Nc3ccc(NC(C)=O)cc3)cc2NC1=O (configuration not stated)	0	0	-4	-7	5	-5	.	.	.	.
COc1ccc(Cn2cc(CN3CC(N4CC=CC4)CS3(=O)=O)nn2)cc1 (configuration not stated)	4	1	-2	.	.	.	.	.	.	.
Cc1ccc2nc(NC(=O)C3CCN(S(=O)(=O)c4cccc5nsnc45)CC3)sc2c1	-1	16	65*	4	3	2	33*	45	10	7
N#Cc1ccc(-c2c(-c3ccccc3)ncc3cc(F)ccc23)cc1	-7	1	59*	10	-8	-8	18	44	1	3
O=C(Nc1ccc(Oc2ccc(NC(=O)c3ccco3)c(NC(=O)c3ccco3)c2)cc1)c1ccco1	-9	11	62*	21	-14	-2	29*	56*	5	5
COc1ccc(C(=O)Nc2ccc(Cl)cc2C(=O)NCc2ccco2)cc1OC	-3	10	47	13	-2	-1	.	.	.	.
Cc1nc(N2CCN(Cc3ccc4c(c3)OCO4)CC2)c2oc3ccccc3c2n1	-6	0	72*	0	0	-5	15	6	-1	-2
C[C@@H]1OC(C2CCCCC2)N(C)[C@H]2C[C@H]3c4[nH]c5c(-c6ccccc6)cccc5c4CCN3C(=O)[C@@H]12 (some centres not stated)	.	1	34	.	.	.	.	.	.	.
COc1ccc(N(C)S(=O)(=O)c2cccc(C(=O)Nc3cccc(C(=O)NC4CC4)c3)c2)cc1	1	9	61*	7	-10	-1	21	40	11	8

Screening results as filed in PubChem.
